# The list is not random: actives were taken first. Their share in the collection is about 2.1%.
# zVAD death inh – blocks zVAD induced death of L929 cells. L929 zVAD necroptosis rescue, ATP luminescence, 24 h; with zVAD 60 µM. viability rescue, % at 10 µM. actives 0.38% (n = 220,000);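 active = activation, scaled between plate controls, above about 75%, limit read from the data; inactive = activation under that limit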;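 note: 0% = zVAD with DMSO and 100% = DMSO alone without zVAD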
# STAT1 inh-1 – inhibitors of IFN-gamma induced STAT1 signaling. NIH 3T3 STAT1-luciferase reporter, luminescence. inhibition, % at 5.5 µM. actives 0.35% (n = 200,000). AID 920;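 active = inhibition above a set limit, the mean inhibition across all tested compounds plus 3 SD, cut at about 34% in these data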;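 note: 0% = IFN-gamma with DMSO and 100% = IFN-gamma with 300 µM nifuroxazide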
# TNF death inh – inhibitors of TNF-alpha induced necroptosis in Jurkat FADD-/- cells. Jurkat FADD-/- TNF necroptosis rescue, ATP luminescence, 24 h; 0 = TNF only, 100 = no-TNF cells. activation (protection from cell death), % at 10 µM. actives 0.068% (n = 220,000);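 active = activation, meaning protection from cell death, of at least 50% relative to plate controls; inactive = activation below 50%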;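 note: necroptosis triggered by 40 ng/mL TNF-alpha added together with compound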
# STAT3 inh – inhibitors of IL-6 induced STAT3 signaling; actives 0.89% (n = 190,000); inhibition, % at 5.5 µM; U3A cells, IL-6 STAT3-luciferase reporter, luminescence; host cell line lacks STAT1;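 active = inhibition above the mean inhibition across all screened compounds plus 3 SD, cut at about 44% in these data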;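 note: 0% = DMSO only wells and 100% = 100 µM nifuroxazide control wells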
# STAT3 act – activators of IL-6 induced STAT3 signaling; U3A cells, IL-6 STAT3-luciferase reporter, luminescence; 100% = signal with IL-6 EC80 alone; activation (% of control), % at 5.6 µM; actives 0.91% (n = 190,000);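 active = activation above the screen-wide mean of compound activation plus 3 SD, cut at about 130% in these data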;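 note: 0% = background luminescence of wells with medium and substrate only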
#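 Material: STAT3-luciferase reporter U3A cells. Controls: IL-6-treated wells, 100% activation. Read-out: % activation versus median of IL-6-stimulated wells. Probe or stimulus: IL-6 stimulus at 33 ng/mL final. Timing: compound 1 h, then IL-6 6 h at 37 °C. Signal: reporter luminescence signal.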
# STAT1 inh-2 – confirmation of STAT1 signaling inhibitors | NIH 3T3 STAT1-luciferase reporter, IFN-gamma, luminescence | actives 55% (n = 200) | shares compounds with STAT1 inh-1 | inhibition, % at 5.5 µM;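 active = triplicate mean inhibition exceeding the hit cutoff computed for the primary STAT1 screen, cut at about 35% in these data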;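 note: 0% = DMSO with IFN-gamma and 100% = 300 µM nifuroxazide with IFN-gamma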
# NFkB inh – counter-screen for STAT1 inhibitors: NF-kappaB inhibition | inhibition, % at 5.7 µM | AID 1303 | shares compounds with STAT1 inh-1 | actives 30% (n = 200) | HEK293T NF-kB luciferase reporter, TNF-alpha induced, luminescence;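 active = inhibition above the mean of solvent-only control wells plus 3 SD of those wells, cut at about 15% in these data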;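 note: 0% = DMSO with TNF-alpha and 100% = MG-132 control with TNF-alpha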
# STAT3 inh STAT1c – inhibits STAT3, counter-screen to STAT1 inhibitors; shares compounds with STAT1 inh-1; U3A cells, IL-6 STAT3 luciferase reporter, luminescence; cells lacking STAT1; inhibition, % at 5.7 µM; actives 20% (n = 200);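 active = inhibition above the mean of solvent-only control wells plus 3 SD, set per campaign, cut at about 25% in these data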;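 note: 0% = IL-6 plus DMSO and 100% = IL-6 plus nifuroxazide control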
# Numbers without * were called inactive; . = no result given.
SMILES,zVAD death inh,STAT1 inh-1,TNF death inh,STAT3 inh,STAT3 act,STAT1 inh-2,NFkB inh,STAT3 inh STAT1c
Cc1ccc2sc(-c3ccc(NC(=O)/C=C\C(=O)O)cc3)nc2c1,3,43*,-1,19,86,-91,-36,-21
O=C(c1ccc(Cl)cc1)N1CCN(c2ccnc3cc(Cl)ccc23)CC1,0,48*,-1,14,90,47*,11,-6
COc1ccc(CCNC(=O)Cn2c(=O)n(-c3ccc(F)cc3)c(=O)c3sccc32)cc1OC,0,50*,-1,17,88,35*,4,6
COc1cccc(/C=N/Nc2nc3ccccc3[nH]2)c1O,15,.,-11,.,.,.,.,.
Cc1ccccc1C(=O)NC(=S)Nc1ccccc1N1CCCC1,-1,7,-2,0,110,.,.,.
Cc1cccc(N2CC(O)(c3cccs3)[N+]3=C2CCCC3)c1C (centres undefined),-1,39*,2,4,100,31,-6,0
C(=N\Nc1ccccn1)/c1ccc(N2CCOCC2)cc1,75,-24,30,23,84,.,.,.
CCN1CCN(Cc2ccc(NC(=O)c3ccc(C)c(NC(=O)c4ccc5n[nH]nc5c4)c3)cc2C(F)(F)F)CC1,72,.,2,.,.,.,.,.
COc1ccc(N=Cc2[nH]c3ccccc3c2O)cc1,1,-7,-1,-16,117,.,.,.
CC(C)(C)C(=O)Nc1ccc(-c2nc3ccccc3c(=O)o2)cc1,8,41*,0,26,81,-13,11,2
Cc1ccc(-c2nnn(CC(=O)N(CC(=O)NCC3CCCO3)c3ccccc3)n2)o1 (centres undefined),0,-5,-1,0,102,.,.,.
CC(C)C(=O)Nc1ccc(-c2nc3ccccc3c(=O)o2)cc1,1,38*,0,21,86,19,14,2
Cn1c(C(=O)N2CCN(c3ccc([N+](=O)[O-])cc3)CC2)cc2c(=O)[nH]c3ccccc3c21,0,51*,-4,19,87,34*,5,8
CSc1nsc(/C=C/Nc2ccc(C)c(C)c2)c1C#N,2,2,0,7,97,.,.,.
Cc1ccc2c(c1)C(=O)N(CCCCO)C2=O,0,6,3,11,93,.,.,.
CCOC(=O)C1=C(C)Nc2ccccc2N=C1NC(=O)CCCN1C(=O)c2ccccc2C1=O,0,4,1,5,97,.,.,.
COC(=O)C1CCN(S(=O)(=O)c2ccc(NC(C)=O)cc2)CC1,0,6,1,4,102,.,.,.
Cc1ccc(S(=O)(=O)NNC(=O)C(=O)NNc2ccccn2)cc1,1,3,-2,8,101,.,.,.
CC(C)c1nnc(NC(=O)CCS(=O)(=O)c2nc(-c3cccs3)cc(C(F)(F)F)n2)s1,0,37*,-17,7,96,44*,15*,6
C=CCOC(=O)C1=C[C@H](c2ccc(Br)cc2)[C@@H](CCCO)[C@H](OCC)O1,0,38*,3,.,.,21,-7,0
CN1CCN(Cc2nc3ccccc3c(=O)n2Cc2nc(-c3ccc4ccccc4c3)cs2)CC1,1,45*,-9,-1,100,40*,-2,3
CC(C)CNC(=O)COC(=O)c1c2c(nc3ccccc13)/C(=C/c1cccs1)CC2,11,38*,-3,5,92,21,-14,10
Cc1ccc(S(=O)(=O)Nc2ccc3c4c(cccc24)CC3)c(C)c1,0,-7,-14,6,99,.,.,.
CC(C)NCC(O)COc1ccc(CC(N)=O)cc1 (centres undefined),6,6,0,18,86,.,.,.

# Screening results deposited in PubChem BioAssay by several laboratories.
